The nature of data set [1]: Potentiation of paclitaxel-mediated cytotoxicity against human KBVIN cells assessed as cell viability at 10 uM after 72 hrs by SRB method relative to control. Format: functional. The note with it: read-out: Activity. For orientation: Sulforhodamine B stains cellular protein and so reports cell mass.
The subject of data set [2] is KB. As to the kind of experiment: Potentiation of paclitaxel-mediated cytotoxicity against human KB cells assessed as cell viability at 10 uM after 72 hrs by SRB method relative to control. The format is functional. The note with it: read-out: Activity.
Data set [3] can be described thus: Cytotoxicity against human KBVIN cells assessed as cell viability at 10 ug/ml. The format is cell-based. The note with it: read-out: Activity.
The nature of data set [4]: Cytotoxicity against human A549 cells assessed as cell viability at 10 ug/ml. The format is cell-based. The following applies: read-out: Activity.
Data set [5] can be described thus: Cytotoxicity against human KB cells assessed as cell viability at 10 ug/ml. The format is cell-based. The note with it: read-out: Activity.
A short description of data set [6]: Cytotoxicity against human KBVIN cells assessed as cell viability at 10 uM after 72 hrs by SRB method relative to control. The following applies: read-out: Activity. Format: cell-based.
Data set [7] is described as follows: Cytotoxicity against human DU145 cells assessed as cell viability at 10 ug/ml. The note with it: read-out: Activity. The format is cell-based, DU-145.
Data set [8] is described as follows: Cytotoxicity against human KB cells assessed as cell viability at 10 uM after 72 hrs by SRB method relative to control. Format: cell-based. The note with it: read-out: Activity.
Data set [9] can be described thus: Potentiation of paclitaxel-mediated cytotoxicity against human KBVIN cells assessed as reduction in paclitaxel IC50 at 10 uM after 72 hrs by SRB method relative to control. Format: functional. The method in brief: (§1)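 IC50 of paclitaxel, vincristine or doxorubicin measured in KBvin cells with and without 10 μM compound; reversal fold = IC50 (drug alone)/IC50 (drug + compound); mean ± SD of three independent experiments; verapamil as reference.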

A short description of data set [10]: Potentiation of doxorubicin-mediated cytotoxicity against human KBVIN cells assessed as reduction in doxorubicin IC50 at 10 uM after 72 hrs by SRB method relative to control. The format is functional. The method in brief:
as §1

In data set [11] the target is Multidrug resistance-associated protein 1 (Homo sapiens, UniProt P33527). The experiment in a line: Inhibition of MRP-mediated Fluo3 efflux in human KBVIN cells at 10 uM incubated for 1 hr prior to Fluo3-addition measured after 2 hrs by fluorescence microscopic analysis. Format: cell-based. The procedure, abridged:
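KB or KBvin cells pretreated 1 h with compound or DMSO, then Fluo-3 AM (fluorogenic MRP substrate) added for 2 h; intracellular Fluo-3 retention judged by fluorescence microscopy.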

Data set [12] in a line: Potentiation of vincristine-mediated cytotoxicity against human KBVIN cells assessed as reduction in vincristine IC50 at 10 uM after 72 hrs by SRB method relative to control. The format is functional. The method in brief: as §1
Data set [13] relates to KBVIN. The note with it: Homo sapiens.
Data set [14] in a line: Potentiation of vincristine-mediated cytotoxicity against human KBVIN cells assessed as reduction in vincristine IC50 at 10 uM after 72 hrs by SRB method relative to verapamil. Format: functional. The method in brief: as §1

Sequence of Multidrug resistance-associated protein 1 (P33527 whole entry): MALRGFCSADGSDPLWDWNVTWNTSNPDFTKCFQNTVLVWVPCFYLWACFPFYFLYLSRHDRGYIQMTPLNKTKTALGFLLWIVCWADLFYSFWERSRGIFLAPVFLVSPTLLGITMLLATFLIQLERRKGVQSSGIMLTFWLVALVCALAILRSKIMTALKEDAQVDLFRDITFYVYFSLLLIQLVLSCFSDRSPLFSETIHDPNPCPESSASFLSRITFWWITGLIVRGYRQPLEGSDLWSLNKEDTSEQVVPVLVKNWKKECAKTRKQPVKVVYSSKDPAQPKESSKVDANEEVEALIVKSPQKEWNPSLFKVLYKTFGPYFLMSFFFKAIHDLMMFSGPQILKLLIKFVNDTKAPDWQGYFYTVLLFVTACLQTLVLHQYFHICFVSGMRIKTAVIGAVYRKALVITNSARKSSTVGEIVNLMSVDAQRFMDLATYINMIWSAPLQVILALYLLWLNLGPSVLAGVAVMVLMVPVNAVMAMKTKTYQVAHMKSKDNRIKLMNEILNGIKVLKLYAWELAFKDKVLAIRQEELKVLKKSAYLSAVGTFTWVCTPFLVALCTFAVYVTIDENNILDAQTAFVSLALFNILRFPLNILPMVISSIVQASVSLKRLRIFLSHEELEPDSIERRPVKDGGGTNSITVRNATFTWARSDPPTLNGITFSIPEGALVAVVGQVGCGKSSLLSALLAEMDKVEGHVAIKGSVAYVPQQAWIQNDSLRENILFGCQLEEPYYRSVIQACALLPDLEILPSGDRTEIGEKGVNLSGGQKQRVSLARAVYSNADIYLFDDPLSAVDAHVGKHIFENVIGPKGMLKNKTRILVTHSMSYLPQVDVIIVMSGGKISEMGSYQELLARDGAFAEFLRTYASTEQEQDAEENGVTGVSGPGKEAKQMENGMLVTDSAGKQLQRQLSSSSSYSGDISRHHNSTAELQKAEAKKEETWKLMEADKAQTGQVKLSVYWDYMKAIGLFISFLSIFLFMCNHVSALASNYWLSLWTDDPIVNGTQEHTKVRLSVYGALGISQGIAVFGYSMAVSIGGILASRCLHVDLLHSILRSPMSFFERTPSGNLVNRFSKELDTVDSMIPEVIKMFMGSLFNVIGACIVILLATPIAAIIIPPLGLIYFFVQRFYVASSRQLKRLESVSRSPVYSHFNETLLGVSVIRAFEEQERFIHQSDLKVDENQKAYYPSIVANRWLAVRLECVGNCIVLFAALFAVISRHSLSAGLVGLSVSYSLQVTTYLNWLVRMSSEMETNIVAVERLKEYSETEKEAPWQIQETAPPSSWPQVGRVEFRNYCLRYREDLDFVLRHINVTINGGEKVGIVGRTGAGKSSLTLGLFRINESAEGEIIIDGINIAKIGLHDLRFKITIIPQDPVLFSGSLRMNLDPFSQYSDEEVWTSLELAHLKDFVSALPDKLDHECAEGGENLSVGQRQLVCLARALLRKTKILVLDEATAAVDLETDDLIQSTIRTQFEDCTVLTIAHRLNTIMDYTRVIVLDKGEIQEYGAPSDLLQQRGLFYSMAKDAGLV

For the molecule `COc1cc(C(O)CO)cc(OC)c1OC` (stereo not given), the viability at 10 µM is 99% in data set [1] and 96.8% in data set [2]. In addition, the viability at 10 ug/ml in data set [3], in [4], in data set [5] and in data set [7] was over 80% each time. Moreover, the viability at 72 h, 10 µM in [6] turned out to be 92.4%; in data set [8], 101%.

`COc1cc(C(O)CO)c(I)c(OC)c1OC` (stereo not given): the viability at 10 µM in data set [1] is 91.8%; in data set [2] it was 97%. Also, the viability at 10 ug/ml in data set [3], in data set [4], in data set [5] and in data set [7] was over 80% throughout. Also, the viability at 72 h, 10 µM in [6] worked out at 90%; in data set [8], 95.1%.

Consider `COc1cc(C(=O)OCC(O[Si](C)(C)C(C)(C)C)c2cc(OC)c(OC)c(OC)c2I)cc(OC)c1OC` (stereo not given), for which the viability at 10 µM in data set [1] came out at 19.6%; in data set [2] it was 58%. Also, the viability at 10 ug/ml in data set [3] was found to be 36.7%; in [4], 37%; in data set [5], 26.1%; in [7], 0%. Besides, the viability at 72 h, 10 µM in data set [6] turned out to be 41%; in data set [8], 64.2%.

In the case of `C/C=C/C=C/C(=O)OCC(OC(=O)/C=C/C=C/C)c1cc(OC)c(OC)c(OC)c1` (stereo not given), the viability at 10 µM in data set [1] turned out to be 31.3%; in [2] it was 76.8%. Moreover, the viability at 10 ug/ml in data set [3] was found to be 50.1%; in data set [4], 49.6%; in data set [5] it was 74.7%; in data set [7], 40.8%. The viability at 72 h, 10 µM in data set [6] was determined as 81.5%; in data set [8] it was 91.2%.

With `COc1cc(C(=O)OCC(O[Si](C)(C)C(C)(C)C)c2cc(OC)c(OC)c(OC)c2)cc(OC)c1OC` (stereo not given), the “fold change (FC)” value in data set [9] amounted to 216; in data set [10], 79; in [12], 1684. Moreover, the viability at 10 µM in [1] amounted to 12.3%; in data set [2], 70.3%. For the same molecule, the viability at 10 ug/ml in data set [3], in [4], in data set [5] and in [7] was over 80% throughout. In addition, the viability at 72 h, 10 µM came to 74.3% in [6] and 83.9% in data set [8]. Further, in data set [11], the “inhibition (INH)” value is “Active”. Further, in data set [13], the Flu intensity was determined as 184.

Take `COc1cc(C(=O)OCC(O)c2cc(OC)c(OC)c(OC)c2I)cc(OC)c1OC` (stereo not given): the “fold change (FC)” value is 164 in data set [9], 51 in data set [10] and 798 in [12]. The values for the viability at 10 µM in data set [1] and in data set [2] were 0% and 75.7%, respectively. The viability at 10 ug/ml in data set [3], in [4], in [5] and in [7] was over 80% in each case. Further, the viability at 72 h, 10 µM in data set [6] was 83.3%; in data set [8] it was 77%. This molecule also registered a Flu intensity in data set [13] of 226.

For `COc1cc(C(=O)OCC(OC(=O)c2cc(OC)c(OC)c(OC)c2)c2cc(OC)c(OC)c(OC)c2I)cc(OC)c1OC` (stereo not given), the “fold change (FC)” value in data set [9] is 141; in data set [14] it was 340; in data set [10], 156; in data set [12], 2285. The viability at 10 µM in data set [1] came out at 0%; in [2], 73.7%. Also, the viability at 10 ug/ml in data set [3] amounted to 47%; in data set [4] it was 56.2%; in data set [5], 75.4%; in data set [7], 46.6%. Also, the viability at 72 h, 10 µM in data set [6] was found to be 87.1%; in [8] it was 84.2%. Further, the “inhibition (INH)” value in [11] is “Not Active”. In addition, the Flu intensity in data set [13] turned out to be 456.

Take `COc1ccc(CCN(C)CCCC(C#N)(c2ccc(OC)c(OC)c2)C(C)C)cc1OC` (stereo not given) [VERAPAMIL]: the “fold change (FC)” value is 72 in data set [9], 6 in data set [10] and 97 in data set [12].

With `C/C=C/C(=O)OCC(OC(=O)CCCCCCCCCCC)c1cc(OC)c(OC)c(OC)c1` (stereo not given), the viability at 10 µM in [1] amounted to 44%; in data set [2] it was 83.9%. Besides, the viability at 10 ug/ml in data set [3] was found to be 41.1%; in [4], 51.1%; in [5], 76.2%; in [7] it was 41.9%. The viability at 72 h, 10 µM in [6] came out at 79.9%; in data set [8], 91.1%.

Turning to `COc1ccc(/C=C/C(=O)OCC(OC(=O)/C=C/c2ccccc2)c2cc(OC)c(OC)c(OC)c2I)cc1OC` (stereo not given), the figures for the “fold change (FC)” value in [9], in [10] and in data set [12] were 166, 23 and 620, respectively. Besides, the viability at 10 µM was 0% in data set [1] and 76.5% in [2]. In addition, the viability at 10 ug/ml in [3], in [4], in data set [5] and in data set [7] was over 80% each time. Moreover, the figures for the viability at 72 h, 10 µM in [6] and in [8] were 95.3% and 85.9%, respectively. The molecule further registered a Flu intensity in data set [13] of 414.

In the case of `COc1cc(C(O)COC(=O)C2CCCCC2)cc(OC)c1OC` (stereo not given), the viability at 10 µM in [1] was 103%; in [2], 96.7%. Also, the viability at 10 ug/ml in [3], in data set [4], in data set [5] and in data set [7] was over 80% throughout. Also, the viability at 72 h, 10 µM turned out to be 110% in data set [6] and 98.9% in data set [8].

In the case of `COc1cc(C(COC(C)=O)OC(C)=O)cc(OC)c1OC` (stereo not given), the viability at 10 µM amounted to 92% in [1] and 96% in [2]. Also, the viability at 10 ug/ml in data set [3], in [4], in data set [5] and in data set [7] was over 80% in each case. Also, the figures for the viability at 72 h, 10 µM in [6] and in [8] were 91.5% and 98%, respectively.
